Screening results from PubChem.
Rows were chosen to be rich in hits. Some 2.9% of all compounds tested hit in one or more screens of this group.
mHtt clearance: compounds clearing mutant huntingtin protein. HeLa Exon1htt(103Q)mCFP, aggregate imaging; zero = plate's median compound well. inhibition, % at 1.5 µM. hit rate 0.42% among 47,000;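 active means inhibition of aggregate fluorescence above about 70%, also judged a hit by eye on the cell image, limit read from the data, passing the limit was not always enough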;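 further: cells exposed to compound for three days before fixation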
PKA kinase inh: inhibitors of human protein kinase A. PKA Kemptide phosphorylation, Kinase-Glo ATP luminescence. AID 524. inhibition, % at 6 µM. hit rate 0.1% among 65,000. P17612;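 active means inhibition above the screen-wide mean inhibition plus 3 SD, cut at about 21% in these data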
ROCK2 blocker: ROCK2 (human) kinase inhibition; O75116; purified ROCK2, Kinase-Glo ATP depletion luminescence; inhibition, % at 6 µM; hit rate 0.35% among 60,000; AID 604;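 active means inhibition above the screen-wide mean inhibition plus 3 SD, cut at about 18% in these data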;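 further: plate controls were DMSO wells for no effect and Y-27632 control wells after no-enzyme background subtraction for full effect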
RORa activator: activates the human nuclear receptor RORA; CHO-K1 Gal4-RORA LBD luciferase reporter, luminescence; percent increase over mock-subtracted basal signal; activation, % at 10 µM; hit rate 1.5% among 65,000; AID 560;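 active means activation above the mean of all tested compounds plus 3 SD, cut at about 49% in these data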;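 further: 0% = DMSO-treated RORA cells and 100% = added signal equal to DMSO minus mock-transfected cells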
JNK3 inh: inhibitors of human JNK3 kinase; P53779; purified JNK3 kinase activity, HTS; inhibition, % at 8 µM; hit rate 0.61% among 60,000; AID 746; in the data active means inhibition above about 17%;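 further: 0% = DMSO and 100% = reference inhibitor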
SF-1 act: SF-1 (human) activation; hit rate 1.9% among 65,000; activation, % at 10 µM; CHO-K1 Gal4-SF-1 LBD luciferase reporter; % increase over DMSO SF-1-specific signal;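 active means activation above the mean activation of all tested compounds plus 3 SD, cut at about 50% in these data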
Target sequence (Q13285 whole entry, looked up, the tested form may be a part): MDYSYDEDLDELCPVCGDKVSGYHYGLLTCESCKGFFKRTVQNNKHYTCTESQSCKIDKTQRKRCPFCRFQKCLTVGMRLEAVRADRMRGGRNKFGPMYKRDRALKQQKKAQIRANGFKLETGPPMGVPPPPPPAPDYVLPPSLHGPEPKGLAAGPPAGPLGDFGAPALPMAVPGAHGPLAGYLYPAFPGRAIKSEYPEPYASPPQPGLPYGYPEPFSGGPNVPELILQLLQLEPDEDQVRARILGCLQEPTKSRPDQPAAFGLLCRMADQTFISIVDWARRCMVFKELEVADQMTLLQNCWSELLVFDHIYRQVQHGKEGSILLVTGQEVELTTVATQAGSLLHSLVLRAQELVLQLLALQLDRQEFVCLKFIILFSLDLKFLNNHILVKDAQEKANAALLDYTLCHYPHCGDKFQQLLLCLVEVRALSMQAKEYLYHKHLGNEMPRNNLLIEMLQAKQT
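System: CHO-K1 cells with Gal4–hSF-1 LBD chimera plus Gal4-driven luciferase; quantity: 4,000 CHO-K1 cells per well; compound: one dose, 10 µM compound, 1% DMSO; times: 20 h compound treatment, 37 °C; measured by: SteadyLite luciferase luminescence; read-out: percent activation versus DMSO; benchmarks: DMSO and mock-transfected background; replicates: one test per compound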
Active calls of the source: *; ? = inconclusive; nt = not tested or not shown.

SMILES | mHtt clearance | PKA kinase inh | ROCK2 blocker | RORa activator | JNK3 inh | SF-1 act
C=CCOc1ccc(/C=C/C(C)=N\O)cc1 | -32 | -5 | 0 | 86* | -1 | 20
O=S(=O)(NCCc1csc(-c2cccnc2)n1)c1ccc(Cl)s1 | nt | -6 | 2 | -17 | 0 | -19
O=C(c1ccco1)N1CCN(c2ncnc3c(-c4ccccc4)nsc23)CC1 | nt | 4 | 6 | 62* | -4 | 5
CCc1ccc(NC(=O)Nc2cccs2)cc1 | nt | 8 | 1 | -21 | -2 | -2
Cn1c(=O)c(C(=O)Nc2cnccn2)c(O)c2ccccc21 | nt | 3 | -1 | 52* | 0 | 29
COc1cccc2c1OC1(C)CC2NC(=O)N1c1cccc(C(=O)Nc2ccc3c(c2)OCCO3)c1 (stereo unspecified) | nt | -6 | nt | 35 | nt | 5
Nn1c(Nc2ccccc2)nc2ccccc21 | -32 | 0 | -2 | 50* | -15 | 42
CCN(CC)C(=O)CCCOc1ccc(Cl)cc1Cl | 37 | 7 | 4 | 54* | 0 | 11
COc1ccc(-c2csc(NCc3ccco3)n2)cc1C | nt | -7 | -3 | 49* | -1 | 80*
CCOC(=O)C1CCCN(c2ncnc3c2cnn3-c2ccc(Cl)cc2)C1 (stereo unspecified) | nt | 3 | nt | 14 | nt | 16
O=c1c2c3c(sc2nc2n1CCCCC2)CCCCC3 | nt | 11 | 5 | 55* | 2 | 42
Cc1cc(NC(=O)c2noc3c2CCCC3)no1 | nt | 7 | 0 | 7 | 2 | 13
O=c1c(-c2ccccc2)n[nH]c2ccccc12 | 17 | 10 | 5 | 31 | 2 | 75*
CCCCNc1ncnc2c1cnn2-c1ccccc1 | 42 | 10 | 5 | 63* | 6 | 40
Cc1ccccc1N(C(=O)Cn1nnc(-c2cccs2)n1)C(C(=O)NCCC(C)C)c1ccco1 (stereo unspecified) | 9 | nt | nt | nt | nt | nt
Cc1ccc(CCP(=O)(O)CN2CCCCC2)cn1 | nt | 6 | 4 | -14 | -1 | 12
CCOC(=O)CC(=O)CSc1nc2ccc(C)cc2cc1C#N | -323 | 14 | 2 | 20 | 2 | 72*
C=CCn1c(COc2ccc(CC)cc2)nnc1SC/C(O)=C(\C#N)c1nc2ccccc2[nH]1 | nt | 6 | nt | 12 | nt | 15
CCn1c(=O)cc(SCC(=O)N2CCN(c3ccccc3OC)CC2)c2ccccc21 | 22 | 1 | 3 | -8 | -1 | 8
O=C(NCCc1ccc(Cl)cc1)C1CCCN(S(=O)(=O)c2cnc[nH]2)C1 (stereo unspecified) | nt | 0 | 4 | 2 | -2 | 8
c1ccc2c(-c3nc(-c4ccncc4)no3)cccc2c1 | 43 | 20 | 9 | 25 | 6 | 74*
Cc1ccc(NC(=O)NC2CCCCC2)cc1Cl | 9 | 2 | 3 | 106* | -4 | 74*
COc1cc(NC2c3ccccc3C(=O)N2c2ccc(C)cn2)cc(OC)c1OC (stereo unspecified) | 54 | 3 | 4 | 20 | 4 | 43
C=CCn1c(-c2ccc(Cl)cc2)c[nH]c1=S | -29 | 7 | 6 | 2 | -5 | 6
O=C(Cc1ccc(Br)cc1)c1ccc(O)cc1O | 3 | 7 | 2 | 37 | 4 | 84*
SMILES | mHtt clearance | PKA kinase inh | ROCK2 blocker | RORa activator | JNK3 inh | SF-1 act
COc1cccc(C2(O)CCN(C(=O)Cc3cccnc3)CC2)c1 | -36 | nt | nt | nt | nt | nt
C=CCn1c(Cc2cccs2)nnc1SCC(=O)Nc1cc(OC)cc(OC)c1 | 14 | 0 | -1 | 6 | -5 | 5
S=c1[nH]nc(-c2cc3ccccc3o2)n1Cc1ccccc1 | 14 | nt | nt | nt | nt | nt
CCOC(=O)Nc1ccc2c(c1)Nc1ccccc1S2 | 45 | -3 | -4 | 53* | 1 | 1
Cc1ccc2[nH]c3c(c2c1)CCC3=O | ? | 11 | 6 | -3 | 2 | -4
COc1cc(NC(=O)c2cc3nc(C)cc(C)n3n2)c(OC)cc1Cl | -11 | 6 | 8 | 86* | -5 | 58*
CC(c1ccco1)N(C(=O)CSc1ccc(Br)cc1)c1ccccn1 (stereo unspecified) | 33 | 3 | 2 | -15 | 2 | 0
CCOc1ccc(Nc2nc(C)cc(C)c2C#N)cc1 | 77* | 6 | 10 | 1 | -2 | -1
O=C(CCSc1ccc(Cl)c(Cl)c1)NC12CC3CC(CC(C3)C1)C2 | 20 | nt | nt | nt | nt | nt
COc1cccc(-c2nc(-c3ccccc3)no2)c1 | -46 | 0 | 1 | 14 | 0 | -9
COCCn1c(SCC(=O)NCc2ccc3c(c2)OCO3)nnc1-c1c[nH]c2ccccc12 | nt | 3 | 4 | 2 | -1 | -8
Cc1cccc(NC(=O)CSc2n[nH]c(-c3ccncc3)n2)c1 | nt | 21* | 17 | -9 | 1 | -7
O=C(Nc1ccc(N2CCOCC2)cc1)Nc1ccc2nc(-c3ccco3)c(-c3ccco3)nc2c1 | -39 | 4 | 42* | -11 | 0 | -16
CC(=O)NC(CCS(C)(=O)=O)C(=O)N1CCc2ccccc21 (stereo unspecified) | nt | 6 | 5 | -12 | 3 | 2
Oc1ccc(-c2cccc(-c3ccc(O)cc3)n2)cc1 | -22 | -2 | -4 | 52* | 3 | 38
CC(C)c1cc(C(=O)NC2CCCCC2)no1 | nt | 2 | 1 | 11 | 1 | 54*
COC(=O)c1cc(Br)c(=O)n(CCC2=CCCCC2)c1 | -1 | 8 | 3 | -16 | 3 | 5
Fc1cccc2sc(N3CCCCC3)nc12 | nt | 11 | 5 | 33 | 7 | 73*
CCOC(=O)c1ccc(-n2nc(C(F)(F)F)c3c(C)cc(=O)oc32)cc1 | 56 | nt | nt | nt | nt | nt
O=C(Nc1nc(=S)ss1)c1ccc(Cl)cc1Cl | -2 | nt | nt | nt | nt | nt
COc1ccc(C(=O)c2ccc(OC)c(N)c2)cc1N | -184 | 9 | 8 | 66* | 0 | 42
COC(=O)c1sc(NC(=O)c2oc3ccccc3c2C)nc1C | nt | 5 | 2 | 61* | -4 | 58*
O=C(Nc1ccc2c(c1)C(=O)N(c1ccccc1)C2=O)C1CCCO1 (stereo unspecified) | -72 | nt | nt | nt | nt | nt
O=C(NCc1ccccc1)c1cc(-c2ccco2)on1 | -5 | 6 | 3 | 24 | 1 | 22
CCOC(=O)CCCCC(=O)c1[nH]c(=O)[nH]c1CSc1nc2ccccc2[nH]1 | -58 | 4 | 5 | -11 | -42 | -3
SMILES | mHtt clearance | PKA kinase inh | ROCK2 blocker | RORa activator | JNK3 inh | SF-1 act
CCCc1nnc(NC(=O)c2cccc(OC)c2)s1 | nt | 12 | 6 | 57* | -1 | 37
Cc1nc2nc(-c3cccs3)cn2nc1C | 41 | 1 | -6 | 53* | 4 | 23
C=CCNc1oc(-c2ccc(OCC)cc2)nc1C#N | -14 | 7 | 8 | -13 | -4 | 21
Clc1ccccc1OCc1nnc(-c2ccccc2Br)o1 | -25 | 5 | 5 | 83* | 3 | 94*
O=C(CN1CCN(Cc2cccc(Cl)c2)C1=O)NCc1ccccn1 | -17 | nt | nt | nt | nt | nt
COc1ccc(/C=N/n2c(N)nc3ccccc32)cc1OC | -7 | 16 | 12 | 22 | 48* | 12
O=C(Nc1ccncc1)Nc1ccc(F)cc1F | 19 | 3 | 23* | 15 | 0 | 16
CCOc1ccc(NC(=O)C2CSC(c3ccncc3)=N2)cc1 (stereo unspecified) | nt | 8 | 6 | -17 | 5 | 2
CCOC(=O)C1=C(C)OC(N)=C(C#N)C1c1cc(C)sc1C (stereo unspecified) | -1 | nt | nt | nt | nt | nt
CCOC(=O)C1CCCN(c2ncnc3c2cnn3-c2ccc(OC)cc2)C1 (stereo unspecified) | nt | 2 | nt | 42 | nt | 58*
O=c1c2ccccc2nnn1CSc1nnc2ccccn12 | -18 | 8 | 6 | 23 | -2 | 78*
COc1cc2cc(CN(Cc3nnnn3Cc3ccccc3)CC3CCCO3)c(=O)[nH]c2cc1OC (stereo unspecified) | -14 | -3 | nt | -20 | nt | 0
O=C(CN1C(=O)C2CC=CCC2C1=O)Nc1ccc(-c2nnc3n2CCCCC3)cc1 (stereo unspecified) | nt | 7 | 4 | -21 | 2 | -2
COc1ccc2cc(Br)ccc2c1CC(=O)NC1CC(C)(C)NC(C)(C)C1 | -14 | nt | nt | nt | nt | nt
